Measured values from ChEMBL document CHEMBL3272092, “Synthesis and antihypertensive activity of 5-thio-2-pyridinecarboxylic acid derivatives” (J Med Chem, 1978).

Legend:
[1] = system: Rattus norvegicus; assay: Antihypertensive activity in spontaneous hypertensive rat model assessed as decrease in blood pressure at 100 mg/kg, po administered for 2 to 4 days measured on day 2 to day 4; assay type: functional
How it was run: (§1)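 SHR, 4–6 per drug, were dosed daily by gavage for 2 or 4 consecutive days in 3% cornstarch, 5% PEG-400 and 1 drop Tween 80 per mL. After 1 h acclimation, systolic pressure was read by tail-cuff (inflated to 250 mmHg, then lowered; pulse reemergence), at least three readings, at 1, 2, 3 and 24 h post-dose. The peak fall is scored: +, <20 mm up to >80 mm.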

[2] = system: Rattus norvegicus; assay: Antihypertensive activity in spontaneous hypertensive rat model assessed as decrease in blood pressure at 30 mg/kg, po administered for 2 to 4 days measured on day 2 to day 4; assay type: functional
[3] = system: Rattus norvegicus; assay: Toxicity in spontaneous hypertensive rat model at 100 mg/kg, po administered for 2 to 4 days; assay type: organism-based; parameters: dose 100 mg/kg, route oral; settings: in vivo
[4] = system: Rattus norvegicus; assay: Antihypertensive activity in spontaneous hypertensive rat model assessed as decrease in blood pressure at 200 mg/kg, po administered for 2 to 4 days measured on day 2 to day 4; assay type: functional; how it was run: as §1
[5] = system: Rattus norvegicus; assay: Toxicity in spontaneous hypertensive rat model assessed as bradycardia at 100 to 200 mg/kg, po administered for 2 to 4 days; assay type: organism-based; parameters: route oral; settings: in vivo
How it was run: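 Heart rate in SHR was counted from tail-cuff pressure pulses after 1 h acclimation. Rats (4–6 per drug) were gavaged daily for 2 or 4 days at 100 mg/kg (sometimes 200 mg/kg) in 3% cornstarch, 5% PEG-400 and 1 drop Tween 80 per mL. Recordings were at 1, 2, 3 and 24 h after each dose.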

[6] = system: Canis familiaris; assay: Antihypertensive activity in unanesthetized renal hypertensive Mongrel dog model assessed as change in mean blood pressure at 100 mg/kg, po qd measured on day 1; assay type: functional, Canis lupus familiaris
How it was run: (§2)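 Unanesthetized renal hypertensive dogs. Arterial pressure was recorded via a hypodermic needle and polyethylene tubing to a pressure transducer. Drug was given orally once daily as solid in a gelatin capsule. Pressure was determined 1.5, 3, 6 and 24 h after each dose, and the maximum change over each daily monitored session is reported.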

[7] = system: Canis familiaris; assay: Antihypertensive activity in unanesthetized renal hypertensive Mongrel dog model assessed as change in mean blood pressure at 100 mg/kg, po qd measured on day 2; assay type: functional, Canis lupus familiaris; how it was run: as §2
[8] = system: Canis familiaris; assay: Toxicity in unanesthetized renal hypertensive Mongrel dog model assessed as change in heart rate at 100 mg/kg, po qd measured on day 1; assay type: organism-based, Canis lupus familiaris; parameters: dose 100 mg/kg, route oral; settings: in vivo
How it was run: (§3)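 Heart rate in unanesthetized renal hypertensive dogs was counted manually from the transducer-recorded arterial pressure trace. Oral dosing was once daily as solid in a gelatin capsule. Readings were at 1.5, 3, 6 and 24 h post-dose, and the maximum change per daily session is reported.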

[9] = system: Canis familiaris; assay: Toxicity in unanesthetized renal hypertensive Mongrel dog model assessed as change in heart rate at 100 mg/kg, po qd measured on day 2; assay type: organism-based, Canis lupus familiaris; parameters: dose 100 mg/kg, route oral; settings: in vivo; how it was run: as §3
[10] = system: Squirrel monkey; assay: Antihypertensive activity in normotensive squirrel monkey model assessed as decrease in systolic blood pressure at 100 mg/kg, po qd measured on day 2 by sphygmomanometry; assay type: functional, Saimiri sciureus, Artery
How it was run: (§4)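 Restrained squirrel monkeys of either sex with tails warmed by infrared lamp. Systolic pressure was measured indirectly with a tail-base occlusion cuff and pulse transducer. Doses were given daily by gavage as a suspension in 3% cornstarch, 5% PEG-400 and 1 drop Tween 80 per 10 mL. Readings were taken 1.5, 3, 5 and 24 h post-dose. Values are the peak change after each dose, analysed by paired t test.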

[11] = system: Squirrel monkey; assay: Antihypertensive activity in normotensive squirrel monkey model assessed as decrease in systolic blood pressure at 100 mg/kg, po qd measured on day 1 by sphygmomanometry; assay type: functional, Saimiri sciureus, Artery; how it was run: as §4
[12] = system: Squirrel monkey; assay: Antihypertensive activity in normotensive squirrel monkey model assessed as decrease in systolic blood pressure at 100 mg/kg, po qd measured on day 3 by sphygmomanometry; assay type: functional, Saimiri sciureus, Artery; how it was run: as §4
[13] = system: Squirrel monkey; assay: Antihypertensive activity in normotensive squirrel monkey model assessed as decrease in systolic blood pressure at 100 mg/kg, po qd measured on day 4 by sphygmomanometry; assay type: functional, Saimiri sciureus, Artery; how it was run: as §4
[14] = system: Squirrel monkey; assay: Toxicity in normotensive squirrel monkey model assessed as change in heart rate at 100 mg/kg, po qd measured on day 2; assay type: organism-based, Saimiri sciureus; parameters: dose 100 mg/kg, route oral; settings: in vivo
How it was run: (§5)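 Heart rate in restrained, tail-warmed squirrel monkeys was counted manually from the tail-cuff pressure record. Daily gavage used a suspension in 3% cornstarch, 5% PEG-400 and 1 drop Tween 80 per 10 mL. Monitoring was at 1.5, 3, 5 and 24 h after each dose, and the peak change per administration is reported. Paired t test.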

[15] = system: Squirrel monkey; assay: Toxicity in normotensive squirrel monkey model assessed as change in heart rate at 100 mg/kg, po qd measured on day 1; assay type: organism-based, Saimiri sciureus; parameters: dose 100 mg/kg, route oral; settings: in vivo; how it was run: as §5
[16] = system: Squirrel monkey; assay: Toxicity in normotensive squirrel monkey model assessed as change in heart rate at 100 mg/kg, po qd measured on day 3; assay type: organism-based, Saimiri sciureus; parameters: dose 100 mg/kg, route oral; settings: in vivo; how it was run: as §5
[17] = system: Squirrel monkey; assay: Toxicity in normotensive squirrel monkey model assessed as change in heart rate at 100 mg/kg, po qd measured on day 4; assay type: organism-based, Saimiri sciureus; parameters: dose 100 mg/kg, route oral; settings: in vivo; how it was run: as §5
[18] = system: Canis familiaris; assay: Toxicity in unanesthetized renal hypertensive Mongrel dog model assessed as emesis at 100 mg/kg, po qd measured on day 1 to 4; assay type: organism-based, Canis lupus familiaris; parameters: dose 100 mg/kg, route oral; settings: in vivo

In the case of `CC(Sc1ccc(C(=O)O)nc1)c1cccc(C(F)(F)F)c1` (centres undefined), the Activity [1] is reported as over 40 mmHg.
Work on `Cc1cccc(CSc2ccc(C(=O)O)nc2)c1` yielded an Activity [1] of under 20 mmHg.
`O=C(O)c1ccc([S+]([O-])c2ccc(Cl)cc2)cn1` (centres undefined) was tested, and the Activity [1] was under 20 mmHg.
For `O=C([O-])c1ccc(Sc2ccc(Cl)cc2)cn1.[Na+]`, the Activity [2] was under 20 mmHg and the Activity [3] was “Toxic”.
In the case of `O=C(O)c1ccc(SCCc2ccccc2)cn1`, the Activity [3] is reported as “Toxic”.
With `O=C(O)c1ccc(SCc2cccc(F)c2)cn1` the Activity [1] was over 20 mmHg.
For `N#Cc1cccc(CSc2ccc(C(=O)[O-])nc2)c1.[Na+]`, the Activity [1] was over 20 mmHg.
`Cc1ccc(CSc2ccc(C(=O)[O-])nc2)cc1.[Na+]` was tested, and the Activity [1] was under 20 mmHg.
`O=C([O-])c1ccc(SCc2ccc(Br)cc2)cn1.[Na+]` showed an Activity [1] of over 40 mmHg.
Compound `O=C(O)c1ccc(SCc2ccccc2Cl)cn1` has an Activity [1] of under 20 mmHg.
In the case of `O=C([O-])c1ccc([S+]([O-])Cc2cccc(Br)c2)cn1.[Na+]` (centres undefined), the Activity [1] is reported as over 20 mmHg.
With `CCCC(Sc1ccc(C(=O)O)nc1)c1cccc(C(F)(F)F)c1` (centres undefined) the Activity [1] was over 20 mmHg.
In the case of `O=C(O)c1ccc([S+]([O-])Cc2cccc(C(F)(F)F)c2)cn1` (centres undefined), the Activity [1] is reported as over 40 mmHg, the Activity [4] is reported as over 60 mmHg and the Activity [5] is reported as “Toxic”. The Activity [6] was -7 mmHg, the Activity [7] was -10 mmHg and the Activity [8] was 10 bpm. The Activity [9] was 2 bpm, the Activity [10] was -29 mmHg and the Activity [11] was -30 mmHg. For the same compound, the Activity [12] was -19 mmHg, the Activity [13] was -19 mmHg and the Activity [14] was -83 bpm. It also gave an Activity [15] of -43 bpm, an Activity [16] of -73 bpm and an Activity [17] of -33 bpm. The Activity [18] was “Non-toxic”.
Work on `O=C([O-])c1ccc(SCc2cccc(Br)c2)cn1.[Na+]` yielded an Activity [1] of over 60 mmHg.
With `O=C([O-])c1ccc(SCc2ccc(Cl)c(Cl)c2)cn1.[Na+]` the Activity [1] was under 20 mmHg.
Compound `O=C([O-])c1ccc(S(=O)(=O)Cc2cccc(C(F)(F)F)c2)cn1.[Na+]` has an Activity [1] of under 20 mmHg.
Work on `CC(Sc1ccc(C(=O)O)nc1)c1cccc(Cl)c1` (centres undefined) yielded an Activity [1] of under 20 mmHg.
For `O=C(O)c1ccc(Sc2cccc(Cl)c2)cn1`, the Activity [1] was over 20 mmHg.
